CHOP UPR activ = apoptotic UPR (CHOP) activation | hit rate 0.34% among 330,000 | activation, % at 10 µM | CHO-CHOP luciferase reporter, luminescence; percent of tunicamycin response over DMSO baseline;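 active means at 10 µM dose, activation of 40% or more, normalized to positive control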;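 further: 100% = tunicamycin at 10 µg/mL and 0% = DMSO alone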
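Dosing – one dose, 10 µM in 0.5% DMSO · System – CHO-CHOP cells, stable luciferase reporter of PERK-eIF2a-CHOP signalling · Input – 500 cells/well · Control set – tunicamycin 10 µg/mL final as positive, DMSO-only wells as negative · Timing – 6 h compound treatment, 37 °C · Measure – % activation vs tunicamycin · Technique – luminescence read with Steady-Glo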
XBP1 UPR activ = activators of adaptive arm of unfolded protein response (XBP1). CHO-XBP1 luciferase reporter, IRE1-XBP1 UPR activation, luminescence; percent of tunicamycin response, DMSO as zero. activation, % at 20 µM. hit rate 0.33% among 330,000;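 active means versus positive control, 20 µM dose yields 30% or more activation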;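 further: 100% = tunicamycin at 10 µg/mL and 0% = DMSO only wells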
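Material: CHO-XBP1 cells stably carrying IRE1-XBP1-driven luciferase reporter | Medium: F12 with 10% serum | Compound dosing: 20 µM single concentration, DMSO 1% | Incubation: Overnight seeding at 37 °C, 6 h compound treatment at 37 °C | Detection: Steady-Glo luminescence read | Read-out basis: % activation of reporter signal versus tunicamycin and DMSO controls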
CHOP inh = inhibitors of CHOP induction in ER stress response | hit rate 3.8% among 220,000 | CHO-K1 CHOP-promoter luciferase, tunicamycin-induced, 15-18 h | inhibition, % at 10 µM | AID 2732;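 active means compounds that reduced the stress-induced luciferase reporter signal by more than about 70% of percent inhibition, limit read from the data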;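 further: 0% = tunicamycin plus vehicle and 100% = wells without tunicamycin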
UCH37 inh = human UCH37 deubiquitinating enzyme inhibition | hit rate 0.33% among 330,000 | purified proteasome/UCH37, Ub-AMC cleavage fluorescence | Q9Y5K5 | AID 588478 | inhibition, % (concentration not given with the values);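 active means mean inhibition over replicate wells above about 20%, limit read from the data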;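 further: 0% = compound-free wells with enzyme and 100% = wells lacking proteasome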
Target sequence (Q9Y5K5 whole entry, looked up): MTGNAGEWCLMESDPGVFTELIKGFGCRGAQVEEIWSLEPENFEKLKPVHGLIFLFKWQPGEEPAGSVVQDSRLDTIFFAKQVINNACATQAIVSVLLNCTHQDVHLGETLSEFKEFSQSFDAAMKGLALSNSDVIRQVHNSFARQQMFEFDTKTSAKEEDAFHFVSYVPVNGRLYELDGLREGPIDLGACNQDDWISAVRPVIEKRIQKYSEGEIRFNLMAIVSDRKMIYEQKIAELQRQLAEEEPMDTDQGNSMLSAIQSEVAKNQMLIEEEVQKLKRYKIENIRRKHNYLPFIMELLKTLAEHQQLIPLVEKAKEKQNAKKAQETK
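assay system = human UCH37 enzyme supplied as purified proteasome complex | amount = proteasome at 0.15 nM in the dispensed enzyme solution | schedule = 30 min compound-proteasome preincubation then 25 min substrate reaction, room temperature | measured by = fluorescence, ex 355 nm, em 460 nm | benchmarks = no-proteasome wells (full inhibition) and compound-free wells (no inhibition)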
Fh CTSL1 inh = blocks F. hepatica cathepsin L1 in PFM18AAP counter-screen. AID 1906. recombinant F. hepatica cathepsin L1, Z-Leu-Arg-MCA fluorescence. hit rate 0.49% among 300,000. inhibition, % at 5.96 µM;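 active means inhibition above the mean of all tested compounds plus 3 SD, set per screening campaign, cut at about 17% in these data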;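 further: 0% = plate median of test compound wells and 100% = 1 µM Z-Phe-Ala-diazomethylketone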
* = called active by the depositor; i = inactive; . = no result given. Shown is part of a subset that was picked to be rich in hits.

SMILES	CHOP UPR activ	XBP1 UPR activ	CHOP inh	UCH37 inh	Fh CTSL1 inh
COC(=O)c1cc(OC)c(OC)cc1NCC(=O)Nc1ccc(C)cc1	2	-1	10	-29	4
COc1ccc(Cn2c(=O)[nH]c3cc(C(=O)N4CCN(c5ccccc5OC)CC4)ccc3c2=O)cc1	5	-5	.	1	1
O=C(N/N=C\c1c(O)ccc2ccccc12)c1ccc(O)cc1	-4	2	.	.	0
CN(C(=NS(=O)(=O)c1ccccc1)c1ccccc1)S(=O)(=O)c1ccccc1	.	.	.	2	.
COc1cccc(NC(=O)C2CCCN(S(=O)(=O)c3cccc4nsnc34)C2)c1 (stereo not drawn)	-1	-2	68	6	-1
CCOC(=O)c1cc(CC)sc1NC(=O)CC1Sc2ccc(C(F)(F)F)cc2NC1=O (stereo not drawn)	1	-1	82*	1	0
CCOC(=O)c1cc(-c2ccccc2)n(CC(=O)Nc2ccc(OC)c(OC)c2)c1C	-1	2	100*	1	0
CCOC(=O)c1sc(NC(=O)CSc2n[nH]c(-c3ccc(Cl)cc3Cl)n2)c(C#N)c1C	-3	0	75*	0	-3
COc1ccccc1C=c1sc2nc(-c3ccccc3OC)nn2c1=O	.	.	.	0	.
O=C(Nc1cccc(C(F)(F)F)c1)Nc1ccc(N2CCCC2)c(S(=O)(=O)Nc2ccccc2Cl)c1	15	6	76*	2	5
Cc1cc(C=NNC(=O)c2cccc(F)c2)c(C)n1-c1ccccc1	.	.	.	-1	.
COc1cc(/C=c2\s/c(=C(/C#N)C(=O)N3CCCC3)n(-c3ccccc3)c2=O)ccc1O	7	7	95*	.	-4
O=C(CCc1ccccc1)Nc1nnc(-c2ccc3c(c2)OCCO3)o1	0	0	3	0	-2
Cc1cc(N2CCCCC2)nc2ccccc12	3	-1	-3	-20	2
O=[N+]([O-])c1cc(Cl)cc(C=NNC(=S)Nc2cc(S(=O)(=O)N3CCOCC3)ccc2Cl)c1O	.	.	.	23*	.
O=C1C2C3C=CC(CC3)C2C(=O)N1/N=C/c1c(O)ccc2ccccc12 (stereo not drawn)	2	1	72*	.	5
CC1CC(=NNC(=O)c2ccc(CSc3nc4ccccc4[nH]3)cc2)CC(C)(C)C1 (stereo not drawn)	.	.	.	2	.
CC1OC(O[C@H]2CC[C@]3(C)C4C=C[C@]56OC[C@@]7(CC[C@@H](C)[C@H](C)C75)[C@H](O)C[C@@]6(C)[C@]4(C)CC[C@H]3C2(C)C)C(OC2OC(CO)C(O)C(O)C2OC2OCC(O)C(O)C2O)C(O)C1O (stereo partly drawn)	.	.	100*	.	.
Cc1cccc(NC(=O)CCC(=O)NN=Cc2ccncc2)c1	.	.	.	0	.
Cc1cc2ccccn2c1C(=O)c1ccc(NN=Cc2ccc(C(=O)O)cc2)c([N+](=O)[O-])c1	.	.	.	13	.
Nc1c(N(CCC2=CCCCC2)C(=O)COc2ccc(F)cc2)c(=O)[nH]c(=O)n1Cc1ccccc1	-1	-1	.	24*	.
O=C1Nc2ccc(Br)cc2C12NNc1ccccc1O2 (stereo not drawn)	2	9	105*	-1	4
NC(=O)CC(c1ccccc1)c1ccco1 (stereo not drawn)	-3	1	6	1	1
COc1cc(C(=O)NC2CCCCC2)ccc1OCc1ccc(Cl)cc1Cl	2	2	85*	2	2
